This is an account of results in ChEMBL document CHEMBL1158731, “Anti-babesial and anti-plasmodial compounds from Phyllanthus niruri” (J Nat Prod, 2005).

≈ marks a conversion by molar mass, not a printed value.

Series [1] is described as follows: Cytotoxicity against human RBC. The format is cell-based. As to conditions: erythrocyte.
A further series deals with Plasmodium falciparum. The series can be described thus: Antiplasmodial activity against chloroquine-susceptible Plasmodium falciparum FCR3 in human erythrocytes after 24 hrs. The format is functional, organism-based. As to conditions: FCR3, 24 h. The method in brief: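 P. falciparum FCR-3 kept in culture and synchronized with 5% D-sorbitol, then washed in RPMI 1640. Infected RBCs resuspended at 0.25-0.50% parasitemia in RPMI 1640 with 10% human serum, 25 mM Hepes, gentamicin and Na2CO3, then incubated with test solution at 37 °C under 5% CO2. Stopped once controls reached 20% schizonts. Schizonts counted on Giemsa smears; IC50 read from the inhibition-versus-concentration graph.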

The nature of series [2]: Cytotoxicity against dog RBC. In kind it is cell-based, Canis lupus familiaris. The following applies: erythrocyte.
Another series relates to Babesia gibsoni. The series can be described thus: Antibabesial activity against Babesia gibsoni in dog erythrocytes after 72 hrs. In kind it is functional, organism-based.

In general, IC50 refers to the concentration that gives 50% inhibition. Read a high IC50 as a need for much substance. As to `O=C(O[C@H]1O[C@H](COC(=O)c2cc(O)c(O)c3oc(=O)c4cc(O)c(O)c(O)c4c23)[C@@H](O)[C@H](O)[C@H]1O)c1cc(O)c(O)c(O)c1`, the Activity entry in series [1] and in series [2] was “Non-toxic” throughout. Besides, the half-maximal inhibitory concentration (IC50) worked out at 1.4 µg/mL (≈ 2.21 µM) with Plasmodium falciparum and 4.7 µg/mL (≈ 7.41 µM) with Babesia gibsoni.
Regarding `O=c1c(O[C@@H]2O[C@H](CO)[C@@H](O)[C@H](O)[C@H]2O[C@@H]2OC[C@@H](O)[C@H](O)[C@H]2O)c(-c2ccc(O)c(O)c2)oc2cc(O)cc(O)c12`, the Activity result in series [1] and in series [2] was “Non-toxic” each time. Further, the IC50 was 11 µg/mL (≈ 18.4 µM) in the series on Plasmodium falciparum and 35.2 µg/mL (≈ 59 µM) in the series on Babesia gibsoni.
As for `O=C(O[C@@H]1O[C@H](CO)[C@@H](O)[C@H](O)[C@H]1O)c1cc(O)c(O)c(O)c1`, the Activity entry in series [1] and in series [2] was “Non-toxic” each time. Moreover, the figures for the half-inhibitory concentration (IC50) with Plasmodium falciparum and with Babesia gibsoni were 4.6 µg/mL (≈ 13.8 µM) and 7.5 µg/mL (≈ 22.6 µM), respectively.
On to `CC[C@H](CC[C@@H](C)[C@H]1CC[C@H]2[C@@H]3CC=C4C[C@@H](O)CC[C@]4(C)[C@H]3CC[C@]12C)C(C)C` [BETA-SITOSTEROL], for which the Activity result in series [1] and in series [2] was “Non-toxic” in each case. The IC50 with Plasmodium falciparum is 32 µg/mL (≈ 77.2 µM); in the series on Babesia gibsoni, 61.6 µg/mL (≈ 149 µM).
`CC(=O)NCC(=O)O.N=C(N)c1ccc(/N=N/Nc2ccc(C(=N)N)cc2)cc1` [DIMINAZEN ACETURATE] registered an IC50 with Babesia gibsoni of 0.6 µg/mL.
Consider `O=C(O)c1cc(O)c(O)c(O)c1` [GALLIC ACID], for which the Activity entry in series [1] and in series [2] was “Non-toxic” throughout. The IC50 with Plasmodium falciparum was determined as 14.8 µg/mL (≈ 87 µM); with Babesia gibsoni, 13.4 µg/mL (≈ 78.8 µM).
